Bioassay records from PubChem.
Compounds with a hit are over-represented: about 5.9% of the library has one in this group of screens.
Fibroblast inh = blocks proliferation of human lung fibroblasts; AID 719; viability, % at 10 µM; 1.1% of 85,000 active; LL 47 human lung fibroblast viability, ATP luminescence; active compounds read low;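 active means viability at or below 50% in the single dose screen; inactive means viability above 50%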;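 further: compound exposure lasted 72 h before the ATP readout; 100% = median luminescence of untreated cell-only wells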
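Assay system: human lung fibroblast line LL 47, low passage. Input: 1,150 fibroblasts seeded per well. Times: overnight cell rest, 72 h compound treatment at 37 °C. Evaluation: % viability of median cell-only signal. Technique: luminescent ATP detection, CellTiter-Glo. Control set: cell-only wells, no compound.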
Pyk2 oligo antag = Pyk2 (human) oligomerization antagonism; AID 1347419; 0.83% of 99,000 active; z-score (the deposit names both 25 µM and 10 µM); Q14289; Q293 cells, Pyk2 FERM NanoBiT luminescence; active compounds read low;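 active means Z-score of -3 or lower, scaled per plate to the spread of control and sample wells; inactive means z-score above -3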;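 further: negative z-score means lost luminescence so less FERM oligomerization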
Jurkat viability = cytotoxic compounds reducing Jurkat cell viability. 1.2% of 56,000 active. inhibition, % at 4 µM. AID 463. Jurkat E6.1 viability, ATP luminescence, 48 h;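 active means inhibition above the mean inhibition of all tested compounds plus 3 SD, cut at about 28% in these data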
HUVEC prolif 384 = inhibitors of human endothelial cell proliferation. AID 648. HUVEC proliferation, CellTiter-Glo luminescence, 72 h; active compounds read low. 1.1% of 86,000 active. viability, % at 10 µM (by protocol);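 active means viability at or below 30%; inactive means viability above 30%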;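 further: 100% = median luminescence of DMSO-only cell control wells on each plate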
H69AR inhibit = growth inhibitors of human H69AR lung tumor cells; AID 598; H69AR lung tumor viability, ATP luminescence, 72 h; active compounds read low; viability, % at 10 µM; 6% of 85,000 active;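 active means viability at or below 40%; inactive means viability above 40%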;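 further: multidrug resistant small cell line overexpressing MRP-1 efflux transporter; 100% = mean luminescence of untreated control wells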
MT1-MMP txn act = activates MT1-MMP transcription | activation factor at 10 µM | HT1080 MT1-MMP promoter luciferase reporter, luminescence, overnight; active compounds read high | AID 750 | 0.16% of 86,000 active;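 active means activation factor of at least 2 for MT1-MMP transcription at 10 µM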
An asterisk follows results filed as active; nt = no result given.

SMILES	Fibroblast inh	Pyk2 oligo antag	Jurkat viability	HUVEC prolif 384	H69AR inhibit	MT1-MMP txn act
CC1(C)C(c2ccccc2)=[N+]([O-])CN1O	nt	0.69	10	96	34*	1.1
CC(C)=C1C2CCC1C1C(=O)N(NC(=O)COc3ccc(C(C)(C)C)cc3)C(=O)C21 (centres undefined)	nt	-0.6	nt	nt	nt	nt
NC1=NC2(CCC(c3ccccc3)CC2)n2c(nc3ccccc32)N1 (centres undefined)	87	0.49	-1	62	8.7*	1.1
CC(NC(=O)CSc1nnc(-c2cccc(S(=O)(=O)N3CCCCC3)c2)o1)C12CC3CC(CC(C3)C1)C2 (centres undefined)	100	0.29	nt	96	41	1.2
Cc1nn(C(=O)c2c([N+](=O)[O-])cnn2C)c(C)c1Cl	97	-0.09	nt	95	99	1.2
Cc1nn(C)c(Oc2cccc(Cl)c2)c1C(=O)Nc1ccc(F)cc1	nt	-0.9	nt	nt	nt	nt
Cc1cc(C(=O)CSc2nc3ccccc3n2CCC#N)c(C)n1Cc1cccs1	80	0.28	nt	71	17*	1.5
CCOC(=O)c1c(C)oc2c1cc(O)c1ccccc12	101	-1.6	0	91	62	1.8
CCCCNC(=O)c1sc(=S)n2c1[nH]c(=O)c1ccccc12	96	1.1	12	60	26*	0.9
Cc1cc(OCCOCCNC(C)C)cc(C)c1Cl	90	0.17	nt	81	28*	1.1
O=C(NCc1cccc(F)c1)c1noc2c1CCCC2	78	nt	60*	83	40*	1.3
O=c1n(Cc2ccccc2F)c2ccccc2n1Cc1ccccc1F	83	-2.4	nt	93	93	1.1
COCCn1c(SCC(=O)Nc2sccc2C(N)=O)nc2cc(Cl)ccc2c1=O	74	-3*	nt	57	61	1.2
CCN=c1scc(-c2ccco2)n1/N=C/c1ccc(O)cc1	122	0.54	nt	118	40*	1.4
Cc1cc(N2CCC(C)CC2)nc(SCC(=O)c2ccccc2)n1	92	-2.6	nt	88	40*	1.4
COc1ccc(OC)c(S(=O)(=O)N2CCC(C(=O)N3CCc4ccccc4C3)CC2)c1	97	-0.05	0	86	36*	0.9
COc1ccc(OC)c(C2CC(=O)c3c([nH]c(C(=O)OC(C)C)c3C)C2)c1 (centres undefined)	56	nt	98*	31	28*	1
O=S(=O)(c1ccc(N2CCC(c3ccc(Cl)cc3)=N2)cc1)N(CCO)CCO	88	-2	nt	47	13*	1.2
CCN(CC)CCN1C(=O)c2oc3ccccc3c(=O)c2C1c1cccc(Br)c1 (centres undefined)	101	0.27	-2	101	37*	1.2
CC(=O)N1CC=CC1(C)C(=O)NCC1CC1 (centres undefined)	nt	nt	nt	nt	nt	0.9
CCOc1ccccc1NC(=O)Cn1nnc(C(=O)Nc2ccc(C)cc2)c1N	83	-1.2	7	76	78	1
O=C(CSc1nc2ccc(Cl)cc2[nH]1)NCc1ccco1	103	0.93	4	86	86	1.2
Cc1cccc(C)c1OCc1nnc(SCC(=O)Nc2nccs2)n1-c1ccccc1	87	0.51	2	62	20*	1.1
CCOc1cc(C#N)c(NC(=O)c2ccco2)cc1OCC	80	-0.16	79*	57	31*	0.9
CCOC(=O)Cc1csc(NC(=O)COc2ccc(N(C)S(=O)(=O)c3ccc(C)cc3)cc2)n1	102	-3.9*	nt	94	89	1
SMILES	Fibroblast inh	Pyk2 oligo antag	Jurkat viability	HUVEC prolif 384	H69AR inhibit	MT1-MMP txn act
Cc1ccc(C)c2[nH]c(=O)c(CN(CCN3CCCC3)C(=O)Nc3cccc(Cl)c3)cc12	28*	2.3	51*	21*	0.6*	1.1
C/C=C(/C(=C/C)c1ccc(O)cc1)c1ccc(O)cc1	90	nt	nt	61	21*	1.2
CC(=O)c1cn(CC(=O)Nc2ccc(C)cc2C)c2ccccc12	92	0.34	nt	86	93	1
Cc1ccc(-n2c(C)nn(-c3ncc(C(F)(F)F)cc3Cl)c2=O)cc1	99	0.69	nt	107	92	0.8
COc1cc(/C=N/n2c(C)nnc2C)cc(OC)c1OC	100	0.97	nt	89	105	0.9
Cc1nc2ccccn2c1-c1csc(NCc2ccco2)n1	91	0.54	32*	98	78	1.1
Cc1cccc(NC(=O)CCc2ccc(S(=O)(=O)NC3CCCCC3)cc2)c1	nt	1.1	nt	nt	nt	nt
Cn1c(SCc2ccc(C#N)cc2Cl)nc2ccccc21	nt	-0.74	3	91	71	1.6
